Results: ChEMBL document CHEMBL4330096, “Discovery of potent and selective 5-azaindazole inhibitors of leucine-rich repeat kinase 2 (LRRK2) - Part 1” (Bioorg Med Chem Lett, 2019)

How the values were obtained:
[1] = target: Leucine-rich repeat serine/threonine-protein kinase 2 (Homo sapiens, UniProt Q5S007, G2019S); test: Inhibition of recombinant human GST-tagged LRRK2 G2019S mutant catalytic domain (970 to 2527 residues) expressed in baculovirus expression system by radiometric assay
[2] = target: Tyrosine-protein kinase CSK (Homo sapiens) (UniProt P41240); test: Inhibition of CSK (unknown origin) at 10 uM relative to control
Summary of the method: (§1)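 Single-point screen of each compound against a panel of 59 protein kinases, at 1 or 10 μM. The panel data are also summarised as a rescaled geometric mean selectivity score.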

[3] = target: MAP/microtubule affinity-regulating kinase 3 (Homo sapiens) (UniProt P27448); test: Inhibition of MARK3 (unknown origin) at 10 uM relative to control
Summary of the method: (§2)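 Single-concentration screen of each compound against a 59-protein-kinase panel, run at 10 µM or 1 µM. Activity relative to control is shown as a heat map across the panel.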

[4] = target: T1, Serine/threonine-protein kinase 3 (Homo sapiens) (UniProt Q13188); test: Inhibition of MST2 (unknown origin) at 10 uM relative to control; summary of the method: as §2
T1 sequence (whole entry): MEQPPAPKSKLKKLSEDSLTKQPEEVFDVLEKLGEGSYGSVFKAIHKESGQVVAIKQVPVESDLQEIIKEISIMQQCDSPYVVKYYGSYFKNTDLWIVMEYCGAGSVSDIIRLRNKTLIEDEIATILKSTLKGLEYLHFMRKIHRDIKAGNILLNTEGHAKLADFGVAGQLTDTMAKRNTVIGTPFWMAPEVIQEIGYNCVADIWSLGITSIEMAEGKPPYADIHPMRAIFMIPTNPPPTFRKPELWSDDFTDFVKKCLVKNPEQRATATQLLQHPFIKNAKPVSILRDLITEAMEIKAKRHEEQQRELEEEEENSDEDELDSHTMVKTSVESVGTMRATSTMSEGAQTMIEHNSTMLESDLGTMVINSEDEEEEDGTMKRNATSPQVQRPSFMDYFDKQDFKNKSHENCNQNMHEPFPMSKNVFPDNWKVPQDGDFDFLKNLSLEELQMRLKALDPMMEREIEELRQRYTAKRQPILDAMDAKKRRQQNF

[5] = target: RAC-beta serine/threonine-protein kinase (Homo sapiens) (UniProt P31751); test: Inhibition of PKBb (unknown origin) at 10 uM relative to control; summary of the method: as §2
[6] = target: Homeodomain-interacting protein kinase 2 (Homo sapiens) (UniProt Q9H2X6); test: Inhibition of HIPK2 (unknown origin) at 10 uM relative to control; summary of the method: as §1
[7] = target: Ribosomal protein S6 kinase alpha-5 (Homo sapiens) (UniProt O75582); test: Inhibition of MSK1 (unknown origin) at 10 uM relative to control; summary of the method: as §2
[8] = target: CDK2/Cyclin A2 (Homo sapiens) (UniProt P24941+P20248); test: Inhibition of CDK2/cyclinA (unknown origin) at 10 uM relative to control; type: protein-complex assay; summary of the method: as §1
[9] = target: Calcium/calmodulin-dependent protein kinase kinase 2 (Homo sapiens) (UniProt Q96RR4); test: Inhibition of CAMKKb (unknown origin) at 10 uM relative to control; summary of the method: as §1
[10] = target: T2, Serine/threonine-protein kinase Nek2 (Homo sapiens) (UniProt P51955); test: Inhibition of NEK2a (unknown origin) at 10 uM relative to control; summary of the method: as §2
T2 sequence (whole entry): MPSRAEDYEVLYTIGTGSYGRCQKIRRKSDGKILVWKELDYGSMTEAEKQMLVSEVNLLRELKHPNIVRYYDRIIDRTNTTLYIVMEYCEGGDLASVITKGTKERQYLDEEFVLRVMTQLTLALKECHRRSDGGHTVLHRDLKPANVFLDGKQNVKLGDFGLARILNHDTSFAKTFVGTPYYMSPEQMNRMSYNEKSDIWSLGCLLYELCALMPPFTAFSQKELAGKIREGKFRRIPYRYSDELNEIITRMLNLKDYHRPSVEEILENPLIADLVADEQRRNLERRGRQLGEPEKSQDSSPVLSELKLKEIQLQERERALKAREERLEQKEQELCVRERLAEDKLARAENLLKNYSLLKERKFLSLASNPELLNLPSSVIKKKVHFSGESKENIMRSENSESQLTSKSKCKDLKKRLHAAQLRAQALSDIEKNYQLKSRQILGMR

[11] = target: RAC-alpha serine/threonine-protein kinase (Homo sapiens) (UniProt P31749); test: Inhibition of PKBa (unknown origin) at 10 uM relative to control; summary of the method: as §2
[12] = target: Insulin receptor-related protein (Homo sapiens) (UniProt P14616); test: Inhibition of IRR (unknown origin) at 10 uM relative to control; summary of the method: as §1
[13] = target: Tyrosine-protein kinase BTK (Homo sapiens) (UniProt Q06187); test: Inhibition of BTK (unknown origin) at 10 uM relative to control; summary of the method: as §1
[14] = target: Casein kinase I (Homo sapiens) (UniProt Q9HCP0+P78368+P48730+P49674+P48729); test: Inhibition of CK1 (unknown origin) at 10 uM relative to control; type: protein assay; summary of the method: as §1
[15] = target: Ribosomal protein S6 kinase alpha-1 (Homo sapiens) (UniProt Q15418); test: Inhibition of RSK1 (unknown origin) at 10 uM relative to control; summary of the method: as §2
[16] = Stability in human liver microsomes assessed as compound turnover rate measured after 40 mins; type: ADME, Microsome; details: read-out: Drug metabolism
Summary of the method: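 In vitro incubation of compound with liver microsomes: human (HLM) for 40 min, mouse (MLM) for 30 min. Reported as % turnover of parent compound.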

[17] = target: T3, Serine/threonine-protein kinase Sgk1 (Homo sapiens) (UniProt O00141); test: Inhibition of SGK1 (unknown origin) at 10 uM relative to control
T3 sequence (whole entry): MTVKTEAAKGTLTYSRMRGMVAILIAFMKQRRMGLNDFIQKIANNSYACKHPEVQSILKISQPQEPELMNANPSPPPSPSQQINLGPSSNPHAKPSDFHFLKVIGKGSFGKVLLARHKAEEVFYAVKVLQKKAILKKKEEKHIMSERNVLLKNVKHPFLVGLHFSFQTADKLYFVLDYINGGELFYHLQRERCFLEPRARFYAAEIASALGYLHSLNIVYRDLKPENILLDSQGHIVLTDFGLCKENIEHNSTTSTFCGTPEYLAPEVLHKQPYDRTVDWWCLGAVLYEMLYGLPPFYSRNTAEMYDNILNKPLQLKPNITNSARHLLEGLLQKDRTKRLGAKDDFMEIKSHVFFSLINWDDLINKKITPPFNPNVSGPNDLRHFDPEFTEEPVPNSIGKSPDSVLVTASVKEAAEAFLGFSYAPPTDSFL
Summary of the method: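 Single-concentration screen across a panel of 59 protein kinases, with each compound tested at one fixed concentration. The read-out is residual kinase activity relative to control. Panel results are also condensed into a rescaled geometric mean (RGM) selectivity score.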

Chain of Calcium/calmodulin-dependent protein kinase kinase 2 (Homo sapiens) (Q96RR4 2-588 limits assumed): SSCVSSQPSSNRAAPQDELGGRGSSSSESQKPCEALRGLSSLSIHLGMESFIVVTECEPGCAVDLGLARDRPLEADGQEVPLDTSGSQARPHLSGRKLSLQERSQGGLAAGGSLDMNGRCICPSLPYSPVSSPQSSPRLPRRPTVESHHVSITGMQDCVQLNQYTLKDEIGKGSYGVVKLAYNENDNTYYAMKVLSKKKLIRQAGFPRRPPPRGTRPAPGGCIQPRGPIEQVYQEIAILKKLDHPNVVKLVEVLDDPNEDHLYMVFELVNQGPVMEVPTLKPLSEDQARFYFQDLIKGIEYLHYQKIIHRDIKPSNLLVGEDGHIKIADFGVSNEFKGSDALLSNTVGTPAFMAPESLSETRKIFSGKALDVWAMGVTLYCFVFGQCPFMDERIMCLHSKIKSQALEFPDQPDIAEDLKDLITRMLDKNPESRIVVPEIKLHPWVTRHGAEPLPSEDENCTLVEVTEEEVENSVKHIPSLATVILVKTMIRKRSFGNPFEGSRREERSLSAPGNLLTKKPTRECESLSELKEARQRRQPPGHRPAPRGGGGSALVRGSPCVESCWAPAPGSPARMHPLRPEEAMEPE
Chain of Tyrosine-protein kinase CSK (Homo sapiens) (P41240 2-450 limits assumed): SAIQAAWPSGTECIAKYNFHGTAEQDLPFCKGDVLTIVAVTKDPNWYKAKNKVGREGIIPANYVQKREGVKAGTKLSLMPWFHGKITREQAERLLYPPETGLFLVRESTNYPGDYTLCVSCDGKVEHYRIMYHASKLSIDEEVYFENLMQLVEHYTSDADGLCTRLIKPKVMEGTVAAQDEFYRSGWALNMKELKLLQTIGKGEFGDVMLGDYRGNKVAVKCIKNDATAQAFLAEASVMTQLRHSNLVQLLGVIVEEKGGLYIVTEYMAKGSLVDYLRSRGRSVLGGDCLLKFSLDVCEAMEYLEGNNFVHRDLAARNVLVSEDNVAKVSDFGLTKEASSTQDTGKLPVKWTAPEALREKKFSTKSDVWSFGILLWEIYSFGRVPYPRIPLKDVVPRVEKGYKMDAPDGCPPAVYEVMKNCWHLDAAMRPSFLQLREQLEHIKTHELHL
Chain of Leucine-rich repeat serine/threonine-protein kinase 2 (Q5S007 whole entry G2019S, the tested form may be a part): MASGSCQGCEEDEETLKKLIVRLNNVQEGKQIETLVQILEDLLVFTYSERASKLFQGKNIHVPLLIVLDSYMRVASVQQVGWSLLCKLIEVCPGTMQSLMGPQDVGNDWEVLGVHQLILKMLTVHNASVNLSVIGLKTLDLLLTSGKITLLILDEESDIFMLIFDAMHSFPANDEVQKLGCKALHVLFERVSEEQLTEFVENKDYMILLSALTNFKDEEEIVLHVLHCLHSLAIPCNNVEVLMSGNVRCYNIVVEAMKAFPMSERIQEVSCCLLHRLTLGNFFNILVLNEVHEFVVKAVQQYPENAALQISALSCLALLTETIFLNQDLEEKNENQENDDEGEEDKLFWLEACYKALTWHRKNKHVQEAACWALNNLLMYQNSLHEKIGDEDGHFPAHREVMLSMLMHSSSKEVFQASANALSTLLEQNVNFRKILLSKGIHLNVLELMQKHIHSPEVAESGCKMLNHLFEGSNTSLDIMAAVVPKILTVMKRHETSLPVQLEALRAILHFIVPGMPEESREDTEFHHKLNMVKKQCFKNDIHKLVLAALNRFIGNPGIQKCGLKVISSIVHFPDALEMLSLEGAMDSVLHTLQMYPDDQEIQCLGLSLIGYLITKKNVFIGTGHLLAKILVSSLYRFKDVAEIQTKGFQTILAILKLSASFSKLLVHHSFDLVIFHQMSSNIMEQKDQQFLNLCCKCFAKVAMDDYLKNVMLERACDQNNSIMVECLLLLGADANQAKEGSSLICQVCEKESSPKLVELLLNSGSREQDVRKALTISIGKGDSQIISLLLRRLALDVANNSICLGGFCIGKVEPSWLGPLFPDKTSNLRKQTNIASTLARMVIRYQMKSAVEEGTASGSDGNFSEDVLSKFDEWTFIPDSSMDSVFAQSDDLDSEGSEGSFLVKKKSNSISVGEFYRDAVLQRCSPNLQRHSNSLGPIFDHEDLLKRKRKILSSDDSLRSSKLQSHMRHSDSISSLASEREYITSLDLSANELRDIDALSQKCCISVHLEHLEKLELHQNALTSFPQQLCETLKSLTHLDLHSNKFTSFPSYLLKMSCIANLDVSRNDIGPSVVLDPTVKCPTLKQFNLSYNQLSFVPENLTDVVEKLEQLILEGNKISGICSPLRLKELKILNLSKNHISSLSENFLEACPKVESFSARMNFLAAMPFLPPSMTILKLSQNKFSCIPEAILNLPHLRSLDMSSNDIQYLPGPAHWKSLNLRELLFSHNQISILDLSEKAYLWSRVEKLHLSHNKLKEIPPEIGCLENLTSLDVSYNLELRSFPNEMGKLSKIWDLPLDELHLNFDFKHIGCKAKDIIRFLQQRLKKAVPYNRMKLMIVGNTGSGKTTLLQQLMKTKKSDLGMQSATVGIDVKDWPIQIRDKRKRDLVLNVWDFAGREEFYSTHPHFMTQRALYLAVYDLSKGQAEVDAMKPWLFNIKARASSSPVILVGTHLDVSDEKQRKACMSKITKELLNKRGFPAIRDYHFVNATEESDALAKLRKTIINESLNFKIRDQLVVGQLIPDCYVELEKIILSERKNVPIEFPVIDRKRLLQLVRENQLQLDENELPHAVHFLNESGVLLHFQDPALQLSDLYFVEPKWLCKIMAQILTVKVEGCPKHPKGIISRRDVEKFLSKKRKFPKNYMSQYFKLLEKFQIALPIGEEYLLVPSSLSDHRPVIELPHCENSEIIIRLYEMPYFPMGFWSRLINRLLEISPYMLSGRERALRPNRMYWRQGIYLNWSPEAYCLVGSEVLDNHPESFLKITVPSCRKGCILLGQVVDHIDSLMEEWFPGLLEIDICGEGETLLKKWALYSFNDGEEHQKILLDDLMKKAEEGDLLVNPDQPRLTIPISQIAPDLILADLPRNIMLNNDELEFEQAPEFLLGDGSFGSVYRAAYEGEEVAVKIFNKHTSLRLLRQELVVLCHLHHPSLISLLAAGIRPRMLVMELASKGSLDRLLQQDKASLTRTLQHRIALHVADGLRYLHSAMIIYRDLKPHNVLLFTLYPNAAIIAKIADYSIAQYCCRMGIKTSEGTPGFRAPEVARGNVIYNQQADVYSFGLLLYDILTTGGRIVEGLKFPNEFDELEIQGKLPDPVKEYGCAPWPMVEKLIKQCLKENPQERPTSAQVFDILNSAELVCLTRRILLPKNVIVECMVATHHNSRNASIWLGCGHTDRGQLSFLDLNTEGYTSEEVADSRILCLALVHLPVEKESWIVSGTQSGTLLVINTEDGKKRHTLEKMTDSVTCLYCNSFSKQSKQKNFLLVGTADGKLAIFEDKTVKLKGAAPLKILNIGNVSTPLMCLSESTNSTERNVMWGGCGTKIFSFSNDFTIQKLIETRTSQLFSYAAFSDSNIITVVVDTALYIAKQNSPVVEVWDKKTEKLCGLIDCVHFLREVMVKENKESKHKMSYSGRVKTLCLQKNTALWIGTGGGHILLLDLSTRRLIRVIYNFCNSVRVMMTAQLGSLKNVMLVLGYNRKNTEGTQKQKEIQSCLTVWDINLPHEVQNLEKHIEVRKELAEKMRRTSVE
Chain of Insulin receptor-related protein (Homo sapiens) (P14616 27-742 limits assumed): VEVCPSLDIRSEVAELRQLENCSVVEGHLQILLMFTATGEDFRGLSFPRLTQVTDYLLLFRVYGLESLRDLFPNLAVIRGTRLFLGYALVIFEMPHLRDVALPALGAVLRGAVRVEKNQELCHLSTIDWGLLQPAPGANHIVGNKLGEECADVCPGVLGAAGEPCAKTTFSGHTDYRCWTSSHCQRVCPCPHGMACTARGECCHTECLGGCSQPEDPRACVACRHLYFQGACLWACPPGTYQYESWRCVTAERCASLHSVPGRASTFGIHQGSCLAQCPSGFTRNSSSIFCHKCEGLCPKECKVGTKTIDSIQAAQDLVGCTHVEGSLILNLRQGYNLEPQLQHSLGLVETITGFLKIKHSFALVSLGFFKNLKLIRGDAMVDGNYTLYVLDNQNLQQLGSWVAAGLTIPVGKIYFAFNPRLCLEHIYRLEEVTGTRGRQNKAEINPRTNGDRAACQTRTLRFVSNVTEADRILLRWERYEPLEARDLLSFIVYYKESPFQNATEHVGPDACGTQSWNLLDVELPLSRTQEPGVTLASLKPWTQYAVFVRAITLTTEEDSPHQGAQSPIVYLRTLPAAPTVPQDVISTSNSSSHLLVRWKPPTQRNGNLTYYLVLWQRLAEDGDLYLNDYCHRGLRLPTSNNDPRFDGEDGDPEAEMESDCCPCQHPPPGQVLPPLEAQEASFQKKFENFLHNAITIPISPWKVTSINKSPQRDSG
Chain of Insulin receptor-related protein (Homo sapiens) (P14616 747-1297 limits assumed): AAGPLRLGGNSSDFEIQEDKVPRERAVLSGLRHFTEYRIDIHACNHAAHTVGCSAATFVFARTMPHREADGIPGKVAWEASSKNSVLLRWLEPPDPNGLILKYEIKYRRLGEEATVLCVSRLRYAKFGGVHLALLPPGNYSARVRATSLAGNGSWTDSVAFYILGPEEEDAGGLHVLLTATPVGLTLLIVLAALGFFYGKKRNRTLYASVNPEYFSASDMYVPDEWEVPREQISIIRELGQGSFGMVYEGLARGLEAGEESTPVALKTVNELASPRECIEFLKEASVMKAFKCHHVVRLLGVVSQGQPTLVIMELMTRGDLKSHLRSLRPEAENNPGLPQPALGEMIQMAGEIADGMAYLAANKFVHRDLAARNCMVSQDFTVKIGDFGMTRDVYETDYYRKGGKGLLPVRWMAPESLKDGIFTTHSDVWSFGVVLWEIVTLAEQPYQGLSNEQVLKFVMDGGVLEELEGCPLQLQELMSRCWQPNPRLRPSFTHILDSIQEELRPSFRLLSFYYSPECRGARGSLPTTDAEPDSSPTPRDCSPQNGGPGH

Compound | IC50 [1] [µM] | inhibition [2] [%] | inhibition [3] [%] | inhibition [4] [%] | inhibition [5] [%] | inhibition [6] [%] | inhibition [7] [%] | inhibition [8] [%] | inhibition [9] [%] | inhibition [10] [%] | inhibition [11] [%] | inhibition [12] [%] | inhibition [13] [%] | inhibition [14] [%] | inhibition [15] [%] | metabolised at 40 min [16] [%] | inhibition [17] [%]
Cc1n[nH]c2ccnc(NC3CCCCC3)c12 | 0.39 | 0 | 34 | 80 | 24 | 38 | 55 | 86 | 46 | 0 | 29 | 70 | 70 | 27 | 59 | 7 | 41
Cc1n[nH]c2ccnc(Nc3ccc4ncsc4c3)c12 | 0.13 to 0.38 | 0 | 36 | 72 | – | – | 77 | 78 | – | – | – | – | 10 | 77 | 84 | – | –
Cc1n[nH]c2ccnc(Nc3ccccc3F)c12 | 0.15 | 8 | 46 | 66 | 15 | 50 | 43 | 79 | 36 | 2 | 34 | 77 | 26 | 46 | 61 | – | 69
CC(C)n1cc(-c2n[nH]c3ccnc(OC4CCOCC4)c23)cn1 | 0.011 | – | – | – | – | – | – | – | – | – | – | – | – | – | – | 21 | –
Cc1n[nH]c2ccnc(OC3CCCCC3)c12 | 0.067 | 20 | 46 | 79 | 28 | 56 | 92 | 86 | 72 | 0 | 55 | 66 | 40 | 86 | 84 | 25 | 73
c1cc(-c2n[nH]c3ccnc(OC4CCOCC4)c23)cc(N2CCOCC2)n1 | 0.012 | – | – | – | – | – | – | – | – | – | – | – | – | – | – | 43 | –
